According to ChEMBL document CHEMBL1124108, “Antihypertensive thiadiazoles. 2. Vasodilator activity of some 2-aryl-5-guanidino-1,3,4-thiadiazoles” (1988):

System: Rattus norvegicus
Assay: Maximum percentage reduction in mean blood pressure in metacorticoid (DOCA) hypertensive rats at a standard oral dose of 100 mg/kg
Type: functional
How it was run: (§1)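 Rats were DOCA hypertensive. For oral dosing, food was withdrawn 18 h before; rats dosed ip were not starved. The vehicle was isotonic saline. Pressure was recorded by transducer under minimal restraint: twice before dosing, then at 1, 2, 3, 5 and 22 h. MABP was taken as diastolic + one-third pulse pressure. The value is the maximum % fall from the mean of the two pretreatment readings, n = 3-5.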

Compared with `CCC[S+]([O-])c1ccccc1-c1nnc(N=C(N)N)s1.Cl` (stereo unspecified), `C[S+]([O-])c1ccccc1-c1nnc(N=C(N)N)s1.Cl` (stereo unspecified) is higher in Reduction: 13% for the first, 15% for the second.

Compared with `Cc1ccc(F)cc1-c1nnc(N=C(N)N)s1.Cl`, `Cc1cc(F)ccc1-c1nnc(N=C(N)N)s1.Cl` is higher in Reduction: 21% for the first, 34% for the second.

First: Cl.N=C(N)Nc1nnc(-c2ccccc2N)s1
Second: Cl.N=C(N)Nc1nnc(-c2ccccc2[N+](=O)[O-])s1
The Reduction of the first is lower: 14% for the first, 17% for the second.

First: CSc1ccccc1-c1nnc(N=C(N)N)s1.Cl
Second: COc1ccccc1-c1nnc(N=C(N)N)s1.Cl
The Reduction of the first is lower: 13% for the first, 26% for the second.

First: Cc1ccccc1-c1nnc(NC(=N)NCCCO)s1.Cl
Second: Cc1ccccc1-c1nnc(NC(=N)NCCO)s1.Cl
The Reduction of the first is lower: 24% for the first, 35% for the second.

`Cc1ccsc1-c1nnc(N=C(N)N)s1.Cl` and `Cc1cccc(-c2nnc(N=C(N)N)s2)c1C.Cl` are the same in Reduction: 14% for the first, 14% for the second.

Going from `CCC/N=C(/N)Nc1nnc(-c2ccccc2C)s1.Cl` to `CCCCC/N=C(/N)Nc1nnc(-c2ccccc2C)s1.Cl`, the Reduction falls from 32% to 23%.

Compared with `COc1ccc(-c2nnc(N=C(N)N)s2)cc1OC.Cl`, `COc1cccc(OC)c1-c1nnc(N=C(N)N)s1` is lower in Reduction: 21% for the first, 16% for the second.

Compared with `Cl.N=C(N)Nc1nnc(-c2ccccn2)s1`, `Cl.N=C(N)Nc1nnc(-c2ccco2)s1` is higher in Reduction: 19% for the first, 24% for the second.

Compared with `Cc1ccccc1-c1nnc(NC(=N)N2CCN(C)CC2)s1.Cl`, `Cc1ccccc1-c1nnc(NC(=N)N2CCOCC2)s1.Cl` is lower in Reduction: 18% for the first, 16% for the second.

Going from `CCCC/N=C(/NC)Nc1nnc(-c2ccccc2C)s1.Cl` to `C/N=C(/NC)Nc1nnc(-c2ccccc2C)s1.Cl`, the Reduction falls from 28% to 27%.

`CCc1ccccc1-c1nnc(N=C(N)N)s1` and `CCCOc1ccccc1-c1nnc(N=C(N)N)s1.Cl` are the same in Reduction: 12% for the first, 12% for the second.

Compared with `Cl.N=C(N)Nc1nnc(-c2ccc(Cl)c(Cl)c2)s1`, `Cl.N=C(N)Nc1nnc(-c2cccs2)s1` is higher in Reduction: 15% for the first, 32% for the second.

Compared with `Cc1ccccc1-c1nnc(NC(=N)N(C)CC(C)O)s1.Cl` (stereo unspecified), `Cc1ccccc1-c1nnc(NC(=N)N(C)C)s1.Cl` is lower in Reduction: 21% for the first, 18% for the second.

First: COCCC/N=C(/N)Nc1nnc(-c2ccccc2C)s1.Cl
Second: CCOCC/N=C(/N)Nc1nnc(-c2ccccc2C)s1.Cl
The Reduction of the first is lower: 33% for the first, 34% for the second.

First: Cc1ccccc1-c1nnc(NC(=N)NCC2CCCO2)s1.Cl (stereo unspecified)
Second: Cc1ccccc1-c1nnc(NC(=N)NC2CCCC2)s1.Cl
The Reduction of the first is lower: 17% for the first, 20% for the second.

Compared with `COc1cc(C)c(-c2nnc(N=C(N)N)s2)cc1OC.Cl`, `Cc1ccc(-c2nnc(N=C(N)N)s2)cc1C.Cl` is higher in Reduction: 24% for the first, 33% for the second.

First: CC(C)(C)c1ccccc1-c1nnc(N=C(N)N)s1
Second: Cc1cccc(-c2nnc(N=C(N)N)s2)c1.Cl
The Reduction of the first is higher: 22% for the first, 19% for the second.

First: COCC/N=C(/N)Nc1nnc(-c2ccc(F)cc2C)s1.Cl
Second: COCC/N=C(/N)Nc1nnc(-c2ccc(C)cc2C)s1.Cl
The Reduction of the first is higher: 33% for the first, 31% for the second.

Compared with `Cl.N=C(N)Nc1nnc(-c2cccc3ccccc23)s1`, `Cc1ccccc1-c1nnc(NC(=N)NCc2ccccc2)s1.Cl` is lower in Reduction: 20% for the first, 12% for the second.

Going from `COCC/N=C(/N)Nc1nnc(-c2ccc(OC)c(OC)c2)s1.Cl` to `COCC/N=C(/N)Nc1nnc(-c2ccccc2I)s1.Cl`, the Reduction rises from 20% to 33%.

First: Cc1cc(C)cc(-c2nnc(N=C(N)N)s2)c1.Cl
Second: C/N=C(/N)Nc1nnc(-c2ccccc2C)s1
The Reduction of the first is lower: 18% for the first, 31% for the second.

System: Rattus norvegicus
Assay: Maximum percentage reduction in mean arterial blood pressure in metacorticoid (DOCA) hypertensive rats at a standard oral dose of 100 mg/kg
Type: functional
How it was run: as §1

Compared with `C=CCNC(=N)Nc1nnc(-c2ccccc2C)s1.Cl`, `CSCC/N=C(/N)Nc1nnc(-c2ccccc2C)s1.Cl` is lower in Reduction: 28% for the first, 18% for the second.

First: Cl.N=C(N)Nc1nnc(-c2cccc(Cl)c2)s1
Second: Cl.N=C(N)Nc1nnc(-c2cccc(F)c2)s1
The Reduction of the first is lower: 12% for the first, 20% for the second.

Compared with `CC(=O)NCC/N=C(/N)Nc1nnc(-c2ccccc2C)s1`, `Cc1ccccc1-c1nnc(N/C(N)=N\CCCN(C)C)s1.Cl` is lower in Reduction: 21% for the first, 20% for the second.

In the case of `Cc1ccc(-c2nnc(NC3=NCCN3)s2)c(C)c1.Cl`, the Reduction is reported as 24%.
